The subject of one data set is Rattus norvegicus. In words: Improvement in lung function in Sprague-Dawley rat model of cigarette-smoke-induced and LPS-induced COPD assessed as improvement in PEF at 1 to 5 mg/kg dosed via inhalation once per day for 28 days. It is filed as functional, organism-based. Conditions: dose mg/kg 1-5, time 28.0 day. An outline of the steps: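 Five-week-old male SD rats exposed to cigarette smoke days 2–42 (6 d/week), with tracheal LPS on days 1 and 20. Then aerosolised inhaled compound at 1, 3 or 5 mg/kg/day for 28 days; vehicle group received aerosolised vehicle; fresh-air normal group. Read-outs: lung function, blood gas, BALF cell counts, BALF and plasma cytokines. n = 10 per group, mean ± SD.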

The nature of data set [1]: Clearance in rat liver. Type of data set: ADME, tissue-based. Conditions: in vivo. An outline of the steps: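 Liver microsomes, 0.5 mg/mL, with compound, 1 mM NADPH, 4 mM MgCl2 in PBS at 37 °C, in triplicate, started by NADPH. Sampled at 0–90 min and quenched in acetonitrile with caffeine internal standard. Analysed by HPLC-MS/MS. t1/2, intrinsic and extrapolated hepatic clearance derived by the Obach method.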

Data set [2] is described as follows: Clearance in Sprague-Dawley rat at 1 mg/kg, iv measured up to 24 hrs by LC-MS/MS analysis. Conditions: in vivo. Type of data set: ADME, organism-based. An outline of the steps:
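Male SD rats, one week acclimatised, fasted 12 h; 3 per route. IV 1 mg/kg from 2 mg/mL solution in DMSO/5% glucose (70:30). Inhaled 5 mg/kg nebulised from freeze-dried HP-β-CD complex (1:7) redissolved in saline. Heparinised blood sampled 2 min–24 h (IV) or 5 min–72 h (inhaled). Plasma protein-precipitated with methanol, caffeine internal standard, LC-MS/MS. Mean ± SD, n = 3.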

Data set [3] deals with Phosphatidylinositol 4,5-bisphosphate 3-kinase catalytic subunit gamma isoform (Mus musculus) (UniProt Q9JHG7). Description: Inhibition of PI3Kgamma in mouse RAW264.7 cells assessed as reduction in human C5a-stimulated AKT S473 phosphorylation up to 3 uM incubated for 1 hr by Western blot analysis. The settings on record: dose microM <=3, time 1.0 hrs. (In general: A western blot detects proteins with antibodies after separation by electrophoresis.)

Calls of active or inactive are those of the source. No cut-off for these calls is given here.

Phosphatidylinositol 4,5-bisphosphate 3-kinase catalytic subunit gamma isoform (Mus musculus), sequence (Q9JHG7 whole entry, looked up, canonical isoform): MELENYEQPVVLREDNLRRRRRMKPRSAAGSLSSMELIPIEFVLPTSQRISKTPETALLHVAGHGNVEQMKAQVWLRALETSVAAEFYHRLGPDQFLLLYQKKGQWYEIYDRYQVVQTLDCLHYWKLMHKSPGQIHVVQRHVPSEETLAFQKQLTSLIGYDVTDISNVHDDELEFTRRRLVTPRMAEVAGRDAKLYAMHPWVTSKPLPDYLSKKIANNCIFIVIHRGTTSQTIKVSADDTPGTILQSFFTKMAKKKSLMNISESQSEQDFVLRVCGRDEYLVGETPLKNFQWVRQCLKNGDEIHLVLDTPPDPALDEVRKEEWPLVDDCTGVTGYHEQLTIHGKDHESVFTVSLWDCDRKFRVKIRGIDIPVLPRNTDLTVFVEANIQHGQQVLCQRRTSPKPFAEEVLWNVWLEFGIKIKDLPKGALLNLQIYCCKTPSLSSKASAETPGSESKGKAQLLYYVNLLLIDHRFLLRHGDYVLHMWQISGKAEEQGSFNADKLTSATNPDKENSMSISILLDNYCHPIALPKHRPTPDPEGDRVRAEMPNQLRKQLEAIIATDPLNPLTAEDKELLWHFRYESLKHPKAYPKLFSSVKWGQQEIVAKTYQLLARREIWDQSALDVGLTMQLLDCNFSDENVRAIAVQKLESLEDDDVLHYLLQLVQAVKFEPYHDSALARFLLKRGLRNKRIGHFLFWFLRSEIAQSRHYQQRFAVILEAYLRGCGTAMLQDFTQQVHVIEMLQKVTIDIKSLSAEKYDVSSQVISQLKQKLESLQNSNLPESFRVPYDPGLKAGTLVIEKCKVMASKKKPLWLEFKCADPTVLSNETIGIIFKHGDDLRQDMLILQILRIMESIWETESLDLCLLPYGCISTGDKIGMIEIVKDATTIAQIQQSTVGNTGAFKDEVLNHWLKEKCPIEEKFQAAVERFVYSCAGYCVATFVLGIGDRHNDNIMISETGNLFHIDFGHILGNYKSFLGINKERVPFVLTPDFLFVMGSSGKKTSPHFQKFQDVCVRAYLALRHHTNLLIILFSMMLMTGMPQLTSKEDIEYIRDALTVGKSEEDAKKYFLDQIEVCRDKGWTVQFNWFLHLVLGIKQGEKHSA

For the molecule `CC[C@@H](c1nc2cccc(F)c2c(=O)n1C1CC1)n1nc(-c2ccc(OC)c(F)c2)c2c(N)ncnc21`, in the data set with Rattus norvegicus, the Activity entry was “Dose-dependent effect”. For the same molecule, in data set [1], the CLH is 20.1 mL/min/kg. In addition, the clearance (in general, a measure of how efficiently the substance is removed, as volume per time) in data set [2] is 18.1 mL/min/kg. In addition, in data set [3], the inhibition entry was “inactive”.

These data come from ChEMBL document CHEMBL4699641, “Discovery of (S)-2-(1-(4-Amino-3-(3-fluoro-4-methoxyphenyl)-1H-pyrazolo[3,4-d]pyrimidin-1-yl)propyl)-3-cyclopropyl-5-fluoroquinazolin-4(3H)-one (IHMT-PI3Kδ-372) as a Potent and Selective PI3Kδ Inhibitor for the Treatment of Chronic Obstructive Pulmonary Disease” (J Med Chem, 2020).
